Assay results: ChEMBL document CHEMBL1132556, “Combined effect of platination and intercalation upon DNA binding of novel cytotoxic Pt-bis(naphthalimide) complexes” (J Med Chem, 1999)

Tests used:
CH1 [1] = assay: Compound was tested for inhibitory activity against CH1 human ovarian carcinoma cell line; activity expressed in Mean IC50 values; format: functional, cell-based
In short: (§1)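 Cell survival in drug-treated cultures read by MTT assay. Compound stock solutions (0.5–1.2 mg/mL) were freshly prepared before use. Cells: ovarian carcinoma lines A2780, A2780cisR, CH1 and CH1cisR; normal murine keratinocytes Pam 212; Pam 212-ras, which are murine keratinocytes transformed with the v-H-ras oncogene and resistant to cis-DDP.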

[2] = Compound was tested for inhibitory activity against normal Pam 212 murine keratinocytes; activity expressed in Mean IC50 values; format: functional, Mus musculus; in short: as §1
[3] = (§2) Compound was tested for inhibitory activity against transformed Pam 212-ras murine keratinocytes; activity expressed in Mean IC50 values; format: functional, Mus musculus; in short: as §1
CH1 [4] = assay: Compound was tested for inhibitory activity against CH1cisR human ovarian carcinoma cell line; activity expressed in Mean IC50 values; format: functional, cell-based; in short: as §1
A2780 [5] = assay: Compound was tested for inhibitory activity against A2780 human ovarian carcinoma cell line; activity expressed in Mean IC50 values; format: functional, cell-based; in short: as §1
A2780 [6] = assay: Compound was tested for inhibitory activity against A2780cisR human ovarian carcinoma cell line; activity expressed in Mean IC50 values; format: functional, cell-based; in short: as §1
Mus musculus = species on record: Mus musculus; assay: as §2; format: functional, organism-based; in short: as §1

IC50 (CH1 [1]; Homo sapiens, CH1) [µM]	IC50 [3] [µM]	IC50 (CH1 [4]; Homo sapiens, CH1cisR) [µM]	IC50 (A2780 [5]; Homo sapiens, A2780) [µM]	IC50 (A2780 [6]; Homo sapiens, A2780) [µM]	IC50 (Mus musculus) [µM]	IC50 (CH1 [4]; ch1cisr) [µM]	IC50 (CH1 [1]; ch1) [µM]	IC50 (A2780 [5]; a2780) [µM]	IC50 (A2780 [6]; a2780) [µM]	Compound	IC50 [2] [µM]
> 10	160	> 100	> 10	> 100	–	–	–	–	–	O=C1c2cccc3cccc(c23)C(=O)N1CCNCCNCCN1C(=O)c2cccc3cccc(c23)C1=O	140
–	–	–	–	–	165	0.65	–	–	–	CISPLATIN	–
–	89	–	–	–	–	0.6	0.35	0.28	1	Platinum cyclobutane-1,1-dicarboxylic acid-bis-(naphthalimide) complex	158
